Measurements pooled from the literature.
Compare with care: the assays were run in different laboratories. ≈ marks a conversion by molar mass, not a printed value.
Organism: Candida albicans

C#CCCCCCCCCCCCC(O)CC(O)CO (stereo not shown) — IC50 (microbial growth, broth dilution; ATCC90028): > 200 µg/mL
C[C@@H]1[C@H](O)[C@@H](C)/C=C/C=C/C=C/C=C/C=C/C=C/C=C/[C@H](O[C@@H]2O[C@H](C)[C@@H](O)[C@H](N)[C@@H]2O)C[C@@H]2O[C@](O)(C[C@@H](O)C[C@@H](O)[C@H](O)CC[C@@H](O)C[C@@H](O)CC(=O)O[C@H]1C)C[C@H](O)[C@H]2C(=O)O — IC50 (microbial growth; ATCC90028): 0.25 µg/mL (≈ 0.271 µM)
C[C@@H]1[C@H](O)[C@@H](C)/C=C/C=C/C=C/C=C/C=C/C=C/C=C/[C@H](O[C@@H]2O[C@H](C)[C@@H](O)[C@H](N)[C@@H]2O)C[C@@H]2O[C@](O)(C[C@@H](O)C[C@@H](O)[C@H](O)CC[C@@H](O)C[C@@H](O)CC(=O)O[C@H]1C)C[C@H](O)[C@H]2C(=O)O — IC50 (microbial growth, broth dilution; ATCC90028): 0.27 µg/mL (≈ 0.292 µM)
C[C@@H]1[C@H](O)[C@@H](C)/C=C/C=C/C=C/C=C/C=C/C=C/C=C/[C@H](O[C@@H]2O[C@H](C)[C@@H](O)[C@H](N)[C@@H]2O)C[C@@H]2O[C@](O)(C[C@@H](O)C[C@@H](O)[C@H](O)CC[C@@H](O)C[C@@H](O)CC(=O)O[C@H]1C)C[C@H](O)[C@H]2C(=O)O — MFC (microbial killing; ATCC90028): 1.35 µM
O=C(O)c1cn(C2CC2)c2cc(N3CCNCC3)c(F)cc2c1=O — MIC (microbial growth, broth dilution): 12.5 µM
C[C@@H]1[C@H](O)[C@@H](C)/C=C/C=C/C=C/C=C/C=C/C=C/C=C/[C@H](O[C@@H]2O[C@H](C)[C@@H](O)[C@H](N)[C@@H]2O)C[C@@H]2O[C@](O)(C[C@@H](O)C[C@@H](O)[C@H](O)CC[C@@H](O)C[C@@H](O)CC(=O)O[C@H]1C)C[C@H](O)[C@H]2C(=O)O — inhibition zone (microbial growth; 1000 µg/mL): 21 mm
Clc1ccccc1C(c1ccccc1)(c1ccccc1)n1ccnc1 — inhibition zone (microbial growth, disc diffusion; 100 µg/mL): 21 mm
Cc1cc(N)c2ccccc2[n+]1CCCCCCCCCC[n+]1c(C)cc(N)c2ccccc21 — inhibition zone (microbial growth, disc diffusion; 50 µg/disc): 13 mm
C#CCCCCCCCCC=CCC(O)CC(O)CO (stereo not shown) — IC50 (microbial growth, broth dilution; ATCC90028): > 8 µg/mL
O=C(Cc1cc(O)c(O)c(O)c1)NCCCCCCCC[P+](c1ccccc1)(c1ccccc1)c1ccccc1.[Br-] — MIC (microbial growth, broth dilution; ATCC90028; 24 h): > 32 µg/mL
CCCCCCCOc1c(OC)cc(NC(C)CCCN)c2nc(C(C)(C)C)ccc12 (stereo not shown) — MFC (microbial killing; ATCC90028): 10 µg/mL
O=C(CCCCCCCCCC[P+](c1ccccc1)(c1ccccc1)c1ccccc1)Nc1ccc(O)c(O)c1.[Br-] — MIC (microbial growth, broth dilution; ATCC90028; 24 h): 32 µg/mL
C[C@@H]1[C@H](O)[C@@H](C)/C=C/C=C/C=C/C=C/C=C/C=C/C=C/[C@H](O[C@@H]2O[C@H](C)[C@@H](O)[C@H](N)[C@@H]2O)C[C@@H]2O[C@](O)(C[C@@H](O)C[C@@H](O)[C@H](O)CC[C@@H](O)C[C@@H](O)CC(=O)O[C@H]1C)C[C@H](O)[C@H]2C(=O)O — inhibition zone (microbial growth, disc diffusion; 35 µg/disc): 11 mm
